Source: article PMC6500479 (Journal of controlled release : official journal of the …, 2019)
Bridges are numbered along the chain shown (N, C = ends). Where no end group is shown, it is not given here. FAM = carboxyfluorescein; Ahx = NCCCCCC(=O)O

What was measured:
macrophages = conditions: ref [22]; cited from earlier work
[1] = test system: bovine serum albumin (BSA); experiment: Binding to control protein BSA
[2] = test system: 4T1 mouse mammary carcinoma; experiment: In vivo homing to 4T1 orthotopic breast tumors; conditions: 5 min, 15 min or 1 h after IV injection, IF
Procedure, shortened: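 4T1 tumors came from 1 × 10⁶ cells in 100 μL PBS injected into the mammary fat pad of female BALB/c mice. FAM-labelled test peptide was given IV, 100 μL of 1 mg/mL in PBS, and circulated 5 min, 15 min or 1 h before PBS perfusion. Fixed frozen sections were blocked in 1% BSA/0.1% Triton X-100 for 1 h at RT. Primaries (1:200) ran overnight at 4 °C, secondaries (1:200) 1 h at RT, with anti-CD31 for vessels. DAPI mounting, confocal imaging.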

For “Biotinylated CRV: Biotinylated CRV (CRVLRSGSC; disulfide 1-9; also: biotin, position not given here)”, the “Inhibition of FAM-CRV binding to macrophages” value (macrophages) is listed as “inhibits the binding of FAM-CRV to macrophages”.

For “GGSGGSKG ({FAM-Ahx}-GGSGGSKG-OH) [FAM-GGS]”, the “Binding to BSA” value [1] was “neither peptide bound” and the “Accumulation in tumors over time” value [2] was “little accumulation in tumors”.
